Results reported in ChEMBL document CHEMBL1145471, “Small molecule regulators of autophagy identified by an image-based high-throughput screen” (Proc Natl Acad Sci U S A, 2007).

Legend:
Format in all cases: functional
H4 [1] = experiment: Increase in light chain 3-GFP+ autophagosome vesicle number per cell in human H4 cells at 6.2 uM after 24 hrs by high throughput fluorescence microscopy relative to control
Summary of the method: (§1)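 H4 cells stably expressing LC3-GFP were grown in DMEM with 10% FBS and 2 mM L-glutamine at 37°C, 5% CO2. They were exposed to each compound for 24 h, with DMSO as negative and rapamycin as positive control. Cells were then fixed in 4% paraformaldehyde and stained with 3 μg/ml DAPI. High-throughput fluorescence imaging scored LC3-GFP spot number, size and intensity, expressed relative to DMSO. Mean ± SD of triplicates; experiments repeated three times.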

H4 [2] = experiment: Increase in light chain 3-GFP+ autophagosome vesicle area per cell in human H4 cells at 6.2 uM after 24 hrs by high throughput fluorescence microscopy relative to control
Summary of the method: (§2)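 H4 cells stably expressing LC3-GFP, seeded in 96-well plates and exposed to compound for 24 h; screening concentrations were 3–12 μM, with rapamycin 0.22 μM and bafilomycin A1 0.40 μM. Cells fixed in 4% paraformaldehyde and stained with 3 μg/ml DAPI. Number, size and intensity of LC3-GFP spots measured by high-throughput fluorescence microscopy and expressed as percent of DMSO-treated wells. Rapamycin was the positive control. Triplicate wells, mean ± SD; experiments repeated three times.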

H4 [3] = experiment: Increase in light chain 3-GFP+ autophagosome vesicle intensity per cell in human H4 cells at 6.2 uM after 24 hrs by high throughput fluorescence microscopy relative to control; summary of the method: as §1
H4 [4] = experiment: Decrease in FYVE-RFP+ vesicle intensity per cell in human H4 cells after 2 hrs relative to control; parameters: concentration or dose not given beside the values; scale not given: the % may be the effect or the level left
Summary of the method: (§3)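 H4 cells stably expressing FYVE-RFP (H4-FYVE), grown in DMEM with 10% FBS, penicillin/streptomycin and 2 mM L-glutamine at 37°C, 5% CO2, seeded in 96-well plates and exposed to compound. Fixed in 4% paraformaldehyde, nuclei stained with 3 μg/ml DAPI, FYVE-RFP+ vesicles quantified by high-throughput fluorescence microscopy against DMSO control. Triplicate wells, mean ± SD.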

H4 [5] = experiment: Decrease in FYVE-RFP+ vesicle intensity per cell in human H4 cells after 4 hrs relative to control; parameters: concentration or dose not given beside the values; scale not given: the % may be the effect or the level left; summary of the method: as §3
H4 [6] = experiment: Decrease in FYVE-RFP+ vesicle intensity per cell in human H4 cells after 8 hrs relative to control; parameters: concentration or dose not given beside the values; scale not given: the % may be the effect or the level left; summary of the method: as §3
H4 [7] = experiment: Increase in long-lived protein degradation in human H4 cells after 1 hr relative to control; parameters: concentration or dose not given beside the values
H4 [8] = experiment: Increase in long-lived protein degradation in human H4 cells after 2 hrs relative to control; parameters: concentration or dose not given beside the values
H4 [9] = experiment: Increase in long-lived protein degradation in human H4 cells after 4 hrs relative to control; parameters: concentration or dose not given beside the values
H4 [10] = experiment: Increase in long-lived protein degradation in human H4 cells after 24 hrs relative to control; parameters: concentration or dose not given beside the values
H4 [11] = experiment: Induction of light chain 3-GFP level in human H4 cells at 6.2 uM after 24 hrs by high throughput fluorescence microscopy relative to control
Summary of the method: (§4)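 H4 cells stably expressing LC3-GFP, grown in DMEM with 10% FBS, penicillin/streptomycin and 2 mM L-glutamine at 37°C, 5% CO2. Cells were seeded in 96-well plates and exposed to library compounds at 3–12 μM for 24 h, then fixed in 4% paraformaldehyde and stained with 3 μg/ml DAPI. LC3-GFP spot number, size and intensity were measured by high-throughput fluorescence microscopy and expressed relative to DMSO. Triplicates, mean ± SD.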

H4 [12] = experiment: Increase in light chain 3-GFP+ autophagosome vesicle number per cell in human H4 cells at 6.9 uM after 24 hrs by high throughput fluorescence microscopy relative to control; summary of the method: as §1
H4 [13] = experiment: Increase in light chain 3-GFP+ autophagosome vesicle area per cell in human H4 cells at 6.9 uM after 24 hrs by high throughput fluorescence microscopy relative to control; summary of the method: as §2
H4 [14] = experiment: Increase in light chain 3-GFP+ autophagosome vesicle intensity per cell in human H4 cells at 6.9 uM after 24 hrs by high throughput fluorescence microscopy relative to control; summary of the method: as §1
H4 [15] = experiment: Induction of light chain 3-GFP level in human H4 cells at 6.9 uM after 24 hrs by high throughput fluorescence microscopy relative to control; summary of the method: as §4
H4 [16] = experiment: Increase in light chain 3-GFP+ autophagosome vesicle number per cell in human H4 cells at 5.2 uM after 24 hrs by high throughput fluorescence microscopy relative to control; summary of the method: as §1
H4 [17] = experiment: Increase in light chain 3-GFP+ autophagosome vesicle area per cell in human H4 cells at 5.2 uM after 24 hrs by high throughput fluorescence microscopy relative to control; summary of the method: as §2
H4 [18] = experiment: Increase in light chain 3-GFP+ autophagosome vesicle intensity per cell in human H4 cells at 5.2 uM after 24 hrs by high throughput fluorescence microscopy relative to control; summary of the method: as §1
H4 [19] = experiment: Effect on FYVE-RFP+ vesicle intensity per cell in human H4 cells after 2 hrs relative to control; parameters: concentration or dose not given beside the values; summary of the method: as §3
H4 [20] = experiment: Effect on FYVE-RFP+ vesicle intensity per cell in human H4 cells after 4 hrs relative to control; parameters: concentration or dose not given beside the values; summary of the method: as §3
H4 [21] = experiment: Effect on FYVE-RFP+ vesicle intensity per cell in human H4 cells after 8 hrs relative to control; parameters: concentration or dose not given beside the values; summary of the method: as §3
H4 [22] = experiment: Induction of light chain 3-GFP level in human H4 cells at 5.2 uM after 24 hrs by high throughput fluorescence microscopy relative to control; summary of the method: as §4
H4 [23] = experiment: Induction of light chain 3-GFP level in human H4 cells at 6.0 uM after 24 hrs by high throughput fluorescence microscopy relative to control
Summary of the method: (§5)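 H4 cells stably expressing LC3-GFP, kept in DMEM/10% FBS at 37°C, 5% CO2, were seeded in 96-well plates and exposed to compound for 24 h. Cells were then fixed in 4% paraformaldehyde and stained with 3 μg/ml DAPI. Automated fluorescence microscopy scored the number, size and intensity of LC3-GFP spots. Values are percent of DMSO wells, in triplicate, mean ± SD. Rapamycin served as positive control.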

H4 [24] = experiment: Increase in light chain 3-GFP+ autophagosome vesicle area per cell in human H4 cells at 6.0 uM after 24 hrs by high throughput fluorescence microscopy relative to control
Summary of the method: (§6)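 H4 cells stably expressing LC3-GFP, seeded in 96-well plates and exposed to compound for 24 h; fixed in 4% paraformaldehyde, nuclei stained with 3 μg/ml DAPI. Automated fluorescence microscopy scored number, size and intensity of LC3-GFP spots; values expressed relative to DMSO-treated wells, rapamycin positive control. Triplicate wells, mean ± SD; experiments repeated three times.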

H4 [25] = experiment: Increase in light chain 3-GFP+ autophagosome vesicle intensity per cell in human H4 cells at 6.0 uM after 24 hrs by high throughput fluorescence microscopy relative to control; summary of the method: as §6
H4 [26] = experiment: Increase in light chain 3-GFP+ autophagosome vesicle number per cell in human H4 cells at 6.0 uM after 24 hrs by high throughput fluorescence microscopy relative to control; summary of the method: as §5

| SMILES | Activity (H4 [4]) [%] | Activity (H4 [5]) [%] | Activity (H4 [6]) [%] | Activity (H4 [7]) [%] | Activity (H4 [8]) [%] | Activity (H4 [9]) [%] | Activity (H4 [10]) [%] | Activity (H4 [16]) [%] | Activity (H4 [17]) [%] | Activity (H4 [18]) [%] | Activity (H4 [22]) [%] | further results |
| --- | --- | --- | --- | --- | --- | --- | --- | --- | --- | --- | --- | --- |
| CC(C)[C@@H](O)CC[C@@H](C)[C@H]1CC[C@H]2[C@@H]3CC=C4C[C@@H](O)CC[C@]4(C)[C@H]3CC[C@]12C | 38.02 | 38.32 | 38.51 | 125.06 | 105.76 | 89.7 | 106.22 |  |  |  |  | Activity (H4 [1]): 220.93%; Activity (H4 [2]): 299.59%; Activity (H4 [3]): 648.9%; Activity (H4 [11]): 108.2% |
| COc1ccc(CCCOC(Cn2ccnc2)c2ccc(OC)cc2)cc1 (stereo unspecified) |  |  |  |  |  |  |  |  |  |  |  | Activity (H4 [1]): 179.88%; Activity (H4 [2]): 209.11%; Activity (H4 [3]): 285.59%; Activity (H4 [11]): 42.96% |
| O=S(=O)(c1cccc2c(Cl)cccc12)N1CCCNCC1 |  |  |  |  |  |  |  |  |  |  |  | Activity (H4 [12]): 210.65%; Activity (H4 [13]): 272.31%; Activity (H4 [14]): 447.81%; Activity (H4 [15]): 82.33% |
| CN(CCc1ccc(Cl)c(Cl)c1)CC(O)COc1ccc(NS(C)(=O)=O)cc1 (stereo unspecified) |  |  |  | 95.15 | 86.27 | 91.75 | 96.25 | 166.24 | 192.05 | 222.83 | 135.28 | Activity (H4 [19]): 68.06%; Activity (H4 [20]): 71.97%; Activity (H4 [21]): 66.35% |
| CC1(C)C(C=C(Cl)Cl)C1C(=O)OC(C#N)c1cccc(Oc2ccccc2)c1 (stereo not drawn) [ALPHA-CYPERMETHRIN] | 33.75 | 29.13 | 58.22 | 94.75 | 95.28 | 98.36 | 103.75 |  |  |  |  | Activity (H4 [23]): 97.45%; Activity (H4 [24]): 200.12%; Activity (H4 [25]): 208.14%; Activity (H4 [26]): 174.74% |
| CC(C)COCC(CN(Cc1ccccc1)c1ccccc1)N1CCCC1 (stereo unspecified) [BEPRIDIL] | 65.27 | 45.17 | 35.94 | 101.9 | 112.64 | 98.78 | 117.59 |  |  |  |  | Activity (H4 [1]): 144.05%; Activity (H4 [2]): 160.34%; Activity (H4 [3]): 168.39%; Activity (H4 [11]): 111.92% |
| CCCC[C@@H](C=O)NC(=O)[C@H](CC(C)C)NC(=O)OCc1ccccc1 [CALPEPTIN] | 58.44 | 63.28 | 61.02 | 73.3 | 68.3 | 78.67 | 81.62 |  |  |  |  | Activity (H4 [12]): 177.07%; Activity (H4 [13]): 207.34%; Activity (H4 [14]): 232.89%; Activity (H4 [15]): 128.87% |
| C=C1[C@@H](C)[C@H]2[C@H](Cc3ccccc3)NC(=O)[C@]23OC(=O)/C=C/[C@H](O)CCC[C@@H](C)C/C=C/[C@H]3[C@@H]1O [CYTOCHALASIN B] |  |  |  |  |  |  |  | 208.73 | 247.77 | 286.43 | 30.58 |  |
| Fc1ccc(C(c2ccc(F)cc2)N2CCN(C/C=C/c3ccccc3)CC2)cc1 [FLUNARIZINE] | 53.92 | 44.48 | 48.6 | 97.33 | 107.1 | 93.65 | 113.6 | 155.03 | 179.26 | 203.66 | 104.67 |  |
| CC1(C)[C@@H](O)C[C@H]2[C@](C)(O)[C@@H]3CC[C@@H]4[C@@H](O)[C@@]3(C[C@@H](O)[C@@]21O)C[C@@]4(C)O [GRAYANOTOXIN III] | 45.44 | 39.37 | 39.83 | 95.81 | 96.23 | 90.49 | 91.03 |  |  |  |  | Activity (H4 [23]): 129.36%; Activity (H4 [24]): 154.31%; Activity (H4 [25]): 210.65%; Activity (H4 [26]): 130.17% |
| CC[C@H]1[C@@H]2C=C[C@H]3[C@@H](C[C@H]4/C=C/C(=O)C5=C[C@H](CCCNC(=O)/C=C\C[C@H]34)NC5=O)[C@H]2C[C@H]1C [IKARUGAMYCIN] |  |  |  |  |  |  |  | 75.79 | 107.27 | 172.85 | 50.16 |  |
| O=C1Nc2ccccc2/C1=C1/Nc2ccccc2C1=O [INDIRUBIN] | 73.16 | 35.1 | 59.18 | 105.91 | 94.5 | 95.3 | 100.5 |  |  |  |  |  |
| O=c1cc(N2CCOCC2)oc2c(-c3ccccc3)cccc12 [LY-294002] | 24.99 | 14.79 | 11.09 |  |  |  |  |  |  |  |  |  |
| C=C[C@H]1CN2CC[C@H]1C[C@H]2[C@H](O)c1ccnc2ccc(OC)cc12 [QUININE] |  |  |  | 94.35 | 110.94 | 99.32 | 103.56 |  |  |  |  | Activity (H4 [12]): 146.94%; Activity (H4 [13]): 160.38%; Activity (H4 [14]): 165.01%; Activity (H4 [19]): 70.35%; Activity (H4 [20]): 78.03%; Activity (H4 [21]): 60.7%; Activity (H4 [15]): 115.16% |
| CC(/C=C/C(=O)NO)=C\[C@@H](C)C(=O)c1ccc(N(C)C)cc1 [TRICHOSTATIN] |  |  |  |  |  |  |  | 636.52 | 864.85 | 1649.69 | 40.15 |  |
| COc1ccc(CCN(C)CCC[C@](C#N)(c2ccc(OC)c(OC)c2)C(C)C)cc1OC [VERAPAMIL] |  |  |  | 103.33 | 114.92 | 97.84 | 94.39 | 168.55 | 200.63 | 238.6 | 132.44 |  |
